Assay results published in ChEMBL document CHEMBL1157105, “Semisynthesis of natural flavones inhibiting tubulin polymerization, from hesperidin” (J Nat Prod, 2010).
One block for each compound: values may come before it.

Assays:
[1] = organism: Ovis aries; assay: Ratio of compound IC50 to DPPT IC50 for sheep brain tubulin polymerization
In short: (§1)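 Sheep brain microtubule protein purified by two 37 °C/0 °C assembly–disassembly cycles in 100 mM MES pH 6.6, 1 mM EGTA, 0.5 mM MgCl2. Compound in DMSO (1 µL) added to 150 µL microtubule solution, then incubated 37 °C 10 min and 0 °C 5 min. Polymerization rate read by turbidity at 350 nm. Reported as % inhibition at ~2.5 × 10^-3 M or IC50; deoxypodophyllotoxin reference, ratio IC50 compound/IC50 DPPT.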

[2] = tested on: HL-60; assay: Induction of apoptosis in human HL60 cells assessed as increase in caspase 3/7 activation at 500 nM after 48 hrs by fluorescence assay relative to control; assay type: functional
In short: (§2)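 HL60 cells grown in complete RPMI, seeded at 20 000 cells/well and treated with DMSO-dissolved compound. Vehicle controls; 1 µM doxorubicine positive control. Fluorescence (ex 360/em 465 nm) followed over 3 h. Reported as fold caspase 3/7 activation over control.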

[3] = tested on: KB; assay: Cytotoxicity against human KB cells after 72 hrs by MTS assay; assay type: functional, cell-based
In short: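 KB cells grown in D-MEM with 10% fetal calf serum under 5% CO2. Seeded at 600 cells/well and dosed 24 h later with DMSO solutions from 0.5 nM to 10 µM (1% DMSO final; vehicle controls). After 72 h, MTS added for 3 h at 37 °C and A490 read, in triplicate. % inhibition = (1 − OD treated/OD control) × 100; IC50 derived.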

[4] = Inhibition of sheep brain tubulin polymerization after 15 mins by turbidimetry; set-up: species or system Ovis aries; in short: as §1
[5] = organism: Ovis aries; assay: Inhibition of sheep brain tubulin polymerization at 2.5 mM after 15 mins by turbidimetry; in short: as §1
[6] = tested on: KB; assay: Cytotoxicity against human KB cells at 1 uM after 72 hrs by MTS assay
[7] = tested on: HL-60; assay: Induction of apoptosis in human HL60 cells assessed as increase in caspase 3/7 activation at 50 nM after 48 hrs by fluorescence assay relative to control; assay type: functional; in short: as §2

Ratio IC50 [1]: 5
IC50 [4]: 14000 nM
Structure (SMILES): COc1ccc(-c2oc3c(OC)c(O)c(OC)c(O)c3c(=O)c2OC)cc1O
Activity [6]: 10%

inhibition [5]: 36%
Structure (SMILES): COc1ccc(-c2oc3c(Br)c(OC)c(Br)c(O)c3c(=O)c2OC)cc1O
IC50 [3]: 404 nM
fold change (FC) [7]: 3.2

Ratio IC50 [1]: 0.46
IC50 [4]: 1300 nM
Structure (SMILES): COc1ccc(-c2oc3c(OC)c(OC)c(OC)c(O)c3c(=O)c2OC)cc1O
IC50 [3]: 8 nM
fold change (FC) [7]: 6.9

Further lines, the compound ahead of its results:

Structure (SMILES): COc1ccc(-c2oc3cc(OC)c(OC)c(O)c3c(=O)c2OC)cc1O [CASTICIN]
Ratio IC50 [1]: 6.8
fold change (FC) [2]: 5.3
IC50 [3]: 97 nM
IC50 [4]: 19000 nM

Structure (SMILES): COc1cc(O)c2c(=O)c(OC)c(-c3ccc(OC)c(O)c3)oc2c1 [AYANIN]
inhibition [5]: 0%
Activity [6]: 3%

Structure (SMILES): COc1ccc(-c2oc3c(OC)c(OC)cc(O)c3c(=O)c2OC)cc1O
inhibition [5]: 0%
Activity [6]: 9%

Structure (SMILES): COc1ccc(-c2oc3c(N(C)C)c(OC)c(OC)c(O)c3c(=O)c2OC)cc1O
inhibition [5]: 0%
Activity [6]: 40%
